Tests used:
Format in all cases: functional
NCI-H460 = assay: Cytotoxicity against human NCI-H460 cells assessed as cell growth at 100 uM after 48 hrs by sulforhodamine B assay; conditions: NCI-H460, 48 h, read-out: Activity
Outline: (§1)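 Primary one-dose screen on a three-line panel (MCF7 breast, NCI-H460 lung, SF-268 CNS) at 10^-4 M. Cells were preincubated 24–48 h before a single addition of the agent, followed by 48 h incubation. Endpoint was SRB protein staining, reported as percent growth versus untreated controls.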

MCF7 [1] = assay: Cytotoxicity against human MCF7 cells assessed as cell growth at 100 uM after 48 hrs by sulforhodamine B assay; conditions: MCF7, 48 h, read-out: Activity; outline: as §1
SF-268 = assay: Cytotoxicity against human SF268 cells assessed as cell growth at 100 uM after 48 hrs by sulforhodamine B assay; conditions: SF-268, 48 h, read-out: Activity; outline: as §1
CCRF-CEM = assay: Growth inhibition of human CCRF-CEM cells after 48 hrs by sulforhodamine B assay
Outline: (§2)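 Five-concentration assay in about 60 human tumour lines, using 10-fold dilutions from 10^-4 to 10^-8 M with 48 h continuous exposure and an SRB protein endpoint. Percent growth at each level comes from time-zero, untreated-control and treated absorbances. GI50 is 50% lower net protein increase than control. Values beyond the tested range are given as greater or less than the extreme concentration.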

U-251 = assay: Growth inhibition of human U251 cells after 48 hrs by sulforhodamine B assay; conditions: U-251, 48 h; for TGI: read-out: pTGI (converted); outline: as §2
HCT-116 = assay: Growth inhibition of human HCT116 cells after 48 hrs by sulforhodamine B assay; conditions: HCT-116, 48 h; outline: as §2
MDA-MB-231 = assay: Growth inhibition of human MDA-MB-231 cells after 48 hrs by sulforhodamine B assay; conditions: MDA-MB-231, 48 h; outline: as §2
NCI-H23 = assay: Growth inhibition of human NCI-H23 cells after 48 hrs by sulforhodamine B assay; conditions: NCI-H23, 48 h; outline: as §2
OVCAR-3 = assay: Growth inhibition of human OVCAR-3 cells after 48 hrs by sulforhodamine B assay; conditions: OVCAR-3, 48 h; outline: as §2
MCF7 [2] = assay: Growth inhibition of human MCF7 cells after 48 hrs by sulforhodamine B assay; conditions: MCF7, 48 h; outline: as §2
[3] = read-out: pLC50 (the source's name) (converted)

| Compound | growth at 100 µM (NCI-H460) [%] | growth at 100 µM (MCF7 [1]) [%] | growth at 100 µM (SF-268) [%] | other results |
| --- | --- | --- | --- | --- |
| COc1ccc(/C=C2\SC(=O)N(CC(=O)Nc3nccs3)C2=O)cc1 | 98 | 98 | 107 |  |
| O=C(CN1C(=O)S/C(=C\c2ccc(Cl)cc2)C1=O)Nc1ccc(Cl)cc1 | 101 | 102 | 105 |  |
| COc1ccc(/C=C2\NC(=O)N(CC(=O)Nc3ccc(OC)cc3)C2=O)cc1 |  |  |  | GI50 (CCRF-CEM): 0.195 µM; LC50 (CCRF-CEM): > 100 µM; TGI (CCRF-CEM; read-out: pTGI (converted)): > 100 µM; GI50 (U-251): 30.9 µM; LC50 (U-251): > 100 µM; TGI (U-251): > 100 µM |
| O=C(CN1C(=O)S/C(=C\C=C\c2ccccc2)C1=O)Nc1ccc(Cl)cc1 | 108 | 92 | 98 |  |
| COc1ccc(/C=C2/NC(=O)N(CC(=O)Nc3cccc(C(F)(F)F)c3)C2=O)cc1 | 44 | 64 | 65 | GI50 (HCT-116): 30.2 µM; LC50 (HCT-116): > 100 µM; TGI (HCT-116; read-out: pTGI (converted)): > 100 µM; GI50 (MDA-MB-231): 23.4 µM; LC50 (MDA-MB-231): > 100 µM; TGI (MDA-MB-231; read-out: pTGI (converted)): 58.9 µM; GI50 (U-251): 25.7 µM; LC50 (U-251): > 100 µM; TGI (U-251): 69.2 µM; GI50 (NCI-H23): 26.3 µM; LC50 (NCI-H23): > 100 µM; TGI (NCI-H23; read-out: pTGI (converted)): 89.1 µM; GI50 (OVCAR-3): 30.9 µM; CC50 (OVCAR-3; [3]): > 100 µM; TGI (OVCAR-3; read-out: pTGI (converted)): 95.5 µM; GI50 (MCF7 [2]): 2.82 µM; CC50 (MCF7 [2]; [3]): > 100 µM; TGI (MCF7 [2]; read-out: pTGI): > 100 µM |
| O=C(CC1NC(=O)NC1=O)Nc1ccc(Cl)cc1 (stereo not drawn) | 121 | 115 | 114 |  |
| O=C(CC1SC(=O)NC1=O)Nc1nccs1 (stereo not drawn) | 116 | 115 | 114 |  |
| O=C(CC1NC(=O)NC1=O)Nc1nccs1 (stereo not drawn) | 108 | 111 | 114 |  |
| O=C(CN1C(=O)CNC1=O)Nc1cccc(C(F)(F)F)c1 | 106 | 111 | 113 |  |

Source: ChEMBL document CHEMBL1153575, “Synthesis and in vitro anticancer activity of 2,4-azolidinedione-acetic acids derivatives” (2009)
